Reference: ChEMBL document CHEMBL3297729, “Design, synthesis and biological activity of piperlongumine derivatives as selective anticancer agents” (Eur J Med Chem, 2014)
Activity calls are given as the source filed them. No cut-off for these calls is given here.

Tests used:
HCT-116 = assay: Cytotoxicity against human HCT116 cells after 72 hrs by MTT assay; assay type: functional, cell-based; details: HCT-116, 72 h
How it was run: (§1)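 MTT assay. Cells seeded at 5 × 10^3/well and grown 24 h at 37 °C in humidified 5% CO2. Compounds added at a range of concentrations in triplicate wells, with 0.1% DMSO as control, for 72 h. MTT (5 mg/mL solution) added for a further 4 h. Formazan dissolved in DMSO and absorbance read at 570 nm. IC50 derived by the Logit method.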

[1] = Cytotoxicity against human ZR75-30 cells after 72 hrs by MTT assay; assay type: functional, cell-based; details: ZR-75-30, 72 h; how it was run: as §1
MDA-MB-231 = assay: Cytotoxicity against human MDA-MB-231 cells after 72 hrs by MTT assay; assay type: functional, cell-based; details: MDA-MB-231, 72 h; how it was run: as §1
MRC5 = assay: Cytotoxicity against human MRC5 cells after 72 hrs by MTT assay; assay type: cell-based; details: MRC5, 72 h; how it was run: as §1
[2] = Cytotoxicity against human Hep3B cells after 72 hrs by MTT assay; assay type: functional, cell-based, Hep 3B2; how it was run: as §1
A549 [3] = assay: Cytotoxicity against human A549 cells after 72 hrs by MTT assay; assay type: functional, cell-based; details: A549, 72 h; how it was run: as §1
WI-38 = assay: Cytotoxicity against human WI38 cells after 72 hrs by MTT assay; assay type: cell-based; details: WI-38, 72 h; how it was run: as §1
[4] = Selectivity ratio of IC50 for human MRC5 cells to IC50 for human MDA-MB-231 cells; assay type: ADME, cell-based; details: MRC5 cells versus MDA-MB-231 cells, read-out: Ratio IC50
[5] = Selectivity ratio of IC50 for human MRC5 cells to IC50 for human ZR75-30 cells; assay type: ADME, cell-based; details: MRC5 cells versus ZR75-30 cells, read-out: Ratio IC50
[6] = Selectivity ratio of IC50 for human MRC5 cells to IC50 for human HCT116 cells; assay type: ADME, cell-based, HCT-116; details: MRC5 cells versus HCT116 cells, read-out: Ratio IC50
A549 [7] = assay: Increase of ROS level in human A549 cells at 10 uM after 1 hr by fluorescence microscopic analysis; assay type: functional, cell-based
How it was run: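 Cells treated with compound or DMSO for 1 h, then loaded with 10 μM DCFH-DA for 30 min at 37 °C. Washed twice with PBS and imaged at once by fluorescence microscopy. Mean fluorescence compared with control.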

A549 [8] = assay: Antitumor activity against human A549 cells xenografted in BALB/C nude mouse assessed as inhibition of tumor growth at 2 mg/kg, ip administered for 14 days; assay type: functional; details: 336 h, route intraperitoneal
Mus musculus = assay: Toxicity in human A549 cells xenografted BALB/C nude mouse assessed as reduction of body weight at 2 mg/kg, ip administered for 14 days; assay type: organism-based; set-up: dose 2 mg/kg, route intraperitoneal; details: in vivo, 336 h
How it was run: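 Male BALB/C nude mice (18–20 g) implanted sc in the right axilla with A549 cells. Dosing began at tumor volume about 100–300 mm3 (day 17): 2 mg/kg ip daily for 14 days, in normal saline with tween-80 as solubilizer. Six mice per treatment group, eight controls. Caliper tumor volume (1/2·a·b²) and body weight recorded every 4 days. Sacrifice on days 30–33 and tumors excised.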

SMILES	IC50 (HCT-116) [µM]	IC50 [1] [µM]	IC50 (MDA-MB-231) [µM]	IC50 (MRC5) [µM]	IC50 [2] [µM]	IC50 (A549 [3]) [µM]	IC50 (WI-38) [µM]	selectivity ratio [4]	selectivity ratio [5]	selectivity ratio [6]	Activity (A549 [7])	inhibition in vivo at 2 mg/kg (A549 [8]) [%]	Activity (Mus musculus)
COc1cc(/C=C/C(=O)N2CCC=CC2=O)cc(OC)c1OC [PIPLARTINE]	6.04	5.86	8.46	35	69.5	22.9	26.8	–	–	–	–	–	–
CCCC/C(=C\c1cc(OC)c(OC)c(OC)c1)C(=O)N1CCC=C(Cl)C1=O	7.53	–	6.55	–	14.8	3.78	7.93	–	–	–	–	–	–
COc1cc(/C=C/C(=O)N2CCC=C(N3CCOCC3)C2=O)cc(OC)c1OC	47.2	52.6	> 100	56.1	–	> 100	–	–	–	–	–	–	–
COc1cc(/C=C/C(=O)N2CCC=C(Br)C2=O)cc(OC)c1OC	7.12	–	2.73	–	8.09	4.79	20.7	–	–	–	–	–	–
COc1cc(/C=C(\C)C(=O)N2CCC=CC2=O)cc(OC)c1OC	10.3	3.32	11.7	19.4	–	23.9	–	–	–	–	–	–	–
CCC/C(=C\c1cc(OC)c(OC)c(OC)c1)C(=O)N1CCC=C(N2CCOCC2)C1=O	> 100	> 100	> 100	52.5	–	> 100	–	–	–	–	–	–	–
CC/C(=C\c1cc(OC)c(OC)c(OC)c1)C(=O)N1CCC=C(Cl)C1=O	9.17	–	7.27	–	19	4.06	5.48	–	–	–	–	–	–
COc1cc(/C=C/C(=O)N2CCC=C(Cl)C2=O)cc(OC)c1OC	4.28	4.49	6.71	14.3	–	19.8	–	2	2	2	–	–	–
CC/C(=C\c1cc(OC)c(OC)c(OC)c1)C(=O)N1CCC=C(N2CCOCC2)C1=O	> 100	> 100	> 100	> 100	–	> 100	–	–	–	–	–	–	–
CCC/C(=C\c1cc(OC)c(OC)c(OC)c1)C(=O)N1CCC=C(Br)C1=O	2.14	–	2.36	–	5.54	2.63	5.02	–	–	–	–	–	–
CCC/C(=C\c1cc(OC)c(OC)c(OC)c1)C(=O)N1CCC=C(Cl)C1=O	8.08	–	8.13	–	22.4	3.81	10.4	–	–	–	–	–	–
CC/C(=C\c1cc(OC)c(OC)c(OC)c1)C(=O)N1CCC=C(Br)C1=O	3.02	–	2.12	–	8.12	2.18	7.94	–	–	–	–	–	–
CCCC/C(=C\c1cc(OC)c(OC)c(OC)c1)C(=O)N1CCC=C(Br)C1=O	2.59	–	2.44	–	14.8	2.56	9.21	–	–	–	–	–	–
COc1cc(/C=C(\C)C(=O)N2CCC=C(N3CCOCC3)C2=O)cc(OC)c1OC	> 100	> 100	> 100	> 100	–	> 100	–	–	–	–	–	–	–
CC/C(=C\c1cc(OC)c(OC)c(OC)c1)C(=O)N1CCC=CC1=O	12.3	3.16	23.7	13.5	–	17.9	–	–	–	–	–	–	–
COc1cc(/C=C(\C)C(=O)N2CCC=C(Cl)C2=O)cc(OC)c1OC	9.85	–	6.07	–	16.7	3.94	19.6	–	–	–	Active	48.6	Non-toxic
COc1cc(/C=C(\C)C(=O)N2CCC=C(Br)C2=O)cc(OC)c1OC	6.2	–	2.47	–	3.1	2.67	7.16	–	–	–	–	–	–
